Results pooled from the literature.
OPRM1: Mu-type opioid receptor (OPRM1, Homo sapiens, UniProt P35372)
KAT2B: Histone acetyltransferase KAT2B (KAT2B, Homo sapiens, UniProt Q92831)
ALOX5: Polyunsaturated fatty acid 5-lipoxygenase (ALOX5, Homo sapiens, UniProt P09917)
PTPN7: Tyrosine-protein phosphatase non-receptor type 7 (PTPN7, Homo sapiens, UniProt P35236)
murD: UDP-N-acetylmuramoylalanine--D-glutamate ligase (murD, Escherichia coli K-12, UniProt P14900)
BCKDK: Branched-chain alpha-ketoacid dehydrogenase kinase (BCKDK, Homo sapiens, UniProt O14874)
PDE8A: High affinity cAMP-specific and IBMX-insensitive 3',5'-cyclic phosphodiesterase 8A (PDE8A, Homo sapiens, UniProt O60658)
SLC47A2: Multidrug and toxin extrusion protein 2 (SLC47A2, Homo sapiens, UniProt Q86VL8)

CC(C)c1cccc2c(/C=C/c3ccccc3)cc(-c3ccc(-c4ccc(C(=O)O)cc4)[nH]3)nc12 — IC50 (Retinoic acid receptor gamma (RARG, Homo sapiens, UniProt P13631); reporter gene, antagonist): > 3.3 µM
NC(=O)c1ccc[n+]([C@@H]2O[C@H](COP(=O)([O-])OP(=O)(O)OC[C@H]3O[C@@H](n4cnc5c(N)ncnc54)[C@H](O)[C@@H]3O)[C@@H](O)[C@H]2O)c1 — IC50 (Protein mono-ADP-ribosyltransferase PARP10 (PARP10, Homo sapiens, UniProt Q53GL7); enzyme activity, inhibitor): 456 µM
CSCC[C@H](NC(=O)[C@H](Cc1c[nH]c2ccccc12)NC(=O)CNC(=O)[C@H](Cc1ccc(O)cc1)NC(=O)[C@H](C)NC(=O)[C@@H](CCC(=O)O)NC(=O)CN1CCN(CC(=O)O)CCN(CC(=O)O)CCN(CC(=O)O)CC1)C(=O)N[C@@H](CC(=O)O)C(=O)N[C@@H](Cc1cccc2ccccc12)C(N)=O — IC50 (Gastrin/cholecystokinin type B receptor (Rattus norvegicus, UniProt P30553); ligand displacement, radioligand): 0.00192 µM
CCCC[C@H](NC(=O)[C@H](C)c1c(C)[nH]c2ccc(O)cc12)c1ncc(-c2cc3ccccc3nc2OC)[nH]1 — IC50 (OPRM1; cell-free assay): 4.61 µM
CC(C)=CCC[C@@]1(C)C(CC[C@H]2[C@]3(C)CC[C@H](O)C(C)(C)O[C@H]3CC[C@@]2(C)O)=C(C)CC[C@H]1O — IC50 (ATP-dependent translocase ABCB1 (ABCB1, Homo sapiens, UniProt P08183); transporter efflux, inhibitor, fluorescence; KB-V1; 10 min): 20 to 50 µM
CCCCCCCc1ccc(CCc2cccc(O)c2C(=O)O)cc1 — IC50 (KAT2B; enzyme activity, inhibitor, radiometric): > 200 µM
C=C(C)[C@@H]1CCC(C)=C[C@H]1c1c(O)cc(CCC)cc1O — IC50 (ALOX5; enzyme activity in cells, inhibitor): 7.6 µM
COc1ccc(S(=O)(=O)ON=C2C=C(C)C(=O)C(C)=C2)cc1 — IC50 (KAT2B; enzyme activity, inhibitor, radiometric): 34.7 µM
CC/C=C\C/C=C\C/C=C\C/C=C\C/C=C\CCCC(=O)O — IC50 (DNA polymerase (POLA1, Bos taurus, UniProt A0AAA9TD94); enzyme activity, inhibitor): 32.1 µM
Cc1ccc(C(=O)Nc2ccc(S(=O)(=O)O)c3cc(S(=O)(=O)O)cc(S(=O)(=O)O)c23)cc1NC(=O)c1cccc(NC(=O)Nc2cccc(C(=O)Nc3cc(C(=O)Nc4ccc(S(=O)(=O)O)c5cc(S(=O)(=O)O)cc(S(=O)(=O)O)c45)ccc3C)c2)c1 — IC50 (PTPN7; enzyme activity, inhibitor, fluorescence): 30 µM
N[C@@H](CC(=O)N1CCN(C(c2ccc(F)cc2)c2ccc(F)cc2)CC1)C(=O)N1Cc2ccccc2C1 — IC50 (Dipeptidyl peptidase 8 (Homo sapiens, UniProt Q6V1X1); enzyme activity, inhibitor): 0.128 µM
O=[N+]([O-])c1ccc(S(=O)(=O)Oc2ccccc2C=NNS(=O)(=O)c2ccc3ccccc3c2)cc1 — IC50 (murD; enzyme activity, inhibitor, absorbance): 74 µM
CCCc1nc(C(C)(C)O)c(C(=O)O)n1Cc1ccc(-c2ccccc2-c2nnn[nH]2)cc1 — IC50 (BCKDK; enzyme activity, inhibitor): 198 µM
CCCCCc1cc(O)c(C/C=C(\C)CCC=C(C)C)c(O)c1 — IC50 (ALOX5; enzyme activity in cells, inhibitor): 2 µM
C=CC(=O)Nc1cc(Nc2nccc(Nc3cc(Cl)c(F)cc3C(C)(C)O)n2)c(OC)cc1N1CC[C@@H](N(C)C)C1 — IC50 (Cytochrome P450 2A6 (CYP2A6, Homo sapiens, UniProt P11509); enzyme activity, inhibitor; human, liver microsomes): > 30 µM
CC[C@H](C)[C@H](NC(C)=O)C(=O)N[C@@H](CCC(=O)O)C(=O)N[C@H](C(=O)N[C@H](C=O)CC(=O)O)[C@@H](C)O — IC50 (Caspase-5 (CASP5, Homo sapiens, UniProt P51878); enzyme activity, inhibitor): 0.00644 µM
CCCc1nc2c(C)cc(-c3nc4ccccc4n3C)cc2n1Cc1ccc(-c2ccccc2C(=O)O)cc1 — IC50 (BCKDK; enzyme activity, inhibitor): > 300 µM
COc1ccc(C2=NN(C3CCCCCC3)C(=O)[C@@H]3CC=CC[C@H]23)cc1-c1ccc(C(N)=O)cc1 (relative stereo) — IC50 (PDE8A; enzyme activity, inhibitor): > 10 µM
CN1CCN(c2ccc(Nc3ncc4cc(C#N)c(=O)n(C5CCCC5)c4n3)cc2)CC1 — IC50 (Serine/threonine-protein kinase PLK2 (PLK2, Homo sapiens, UniProt Q9NYY3); enzyme activity, inhibitor): 2.17 µM
Cc1nccc2c1c(=O)n(C)c1cc(OC[C@@H](N)CC(C)C)c(C#N)cc21 — IC50 (OPRM1; cell-free assay): > 30 µM
CN(C)CCC=C1c2ccccc2CCc2ccccc21 — IC50 (SLC47A2; transporter uptake, inhibitor, radiometric; HEK293; 5 min): > 500 µM
COc1cc(/C=C2\SC(=O)NC2=O)cc(F)c1OCCNc1nc2c(cnn2C2CCCC2)c(=O)[nH]1 — IC50 (PDE8A; enzyme activity, inhibitor): 0.091 µM
O=C(Nc1ccccc1C=NNS(=O)(=O)c1ccc2ccccc2c1)c1ccc([N+](=O)[O-])cc1 — IC50 (murD; enzyme activity, inhibitor, absorbance): 43 µM
O=C(NO)c1ccc(NC(=O)C2(c3ccccc3)CCCC2)c(F)c1 — IC50 (Histone deacetylase 1 (HDAC1, Homo sapiens, UniProt Q13547); enzyme activity, inhibitor): 0.181 µM
O=c1c(O)c(-c2ccc(O)cc2)oc2cc(O)cc(O)c12 — IC50 (Histone deacetylase 8 (HDAC8, Homo sapiens, UniProt Q9BY41); enzyme activity, inhibitor): 7.8 µM
CN[C@H]1CC[C@@H](c2ccc(Cl)c(Cl)c2)c2ccccc21 — IC50 (PTPN7; enzyme activity, inhibitor, fluorescence): 110 µM
C=C(C)[C@@H]1CCC(C)=C[C@H]1c1c(O)cc(CCCCC)cc1O — IC50 (ALOX5; enzyme activity in cells, inhibitor): > 10 µM
C[C@@H]1CCO[C@H]2Cn3cc(C(=O)NCc4ccc(F)cc4F)c(=O)c(O)c3C(=O)N12 — IC50 (SLC47A2; transporter uptake, inhibitor, radiometric; HEK293; 5 min, pH 8.5): 24.8 µM
CCOCc1nc(O)c(-c2nnc(Cc3ccc(Cl)cn3)o2)c(O)c1-c1c(OC)cccc1OC — IC50 (OPRM1; ligand displacement, radioligand): > 30 µM
N#Cc1ccc(COc2ccccc2C=NNS(=O)(=O)c2ccc3ccccc3c2)cc1 — IC50 (murD; enzyme activity, inhibitor, absorbance): 62 µM
CNC(=O)c1cc2c(Oc3ccc(NC(=O)C4(C(=O)Nc5ccc(F)cc5)CC4)cc3)ccnc2cc1OC — IC50 (Ephrin type-A receptor 8 (EPHA8, Homo sapiens, UniProt P29322); enzyme activity, inhibitor, radiometric): 0.034 µM
CCCc1nc2c(n1Cc1ccc(-c3ccccc3-c3nnn[nH]3)cc1)C(=O)CCCC2 — IC50 (BCKDK; enzyme activity, inhibitor): 0.68 µM
Cc1ccc(-c2cc(-c3ccc(-c4ccc(C(=O)O)cc4)[nH]3)nc3c(C(C)C)cccc23)cc1 — IC50 (Retinoic acid receptor beta (RARB, Homo sapiens, UniProt P10826); reporter gene, antagonist): > 3.3 µM
CCOc1nc2cccc(C(=O)O)c2n1Cc1ccc(-c2ccccc2-c2nnn[nH]2)cc1 — IC50 (BCKDK; enzyme activity, inhibitor): 4.28 µM
O=C(O)C(=O)CC(=O)c1cccc(N(Cc2ccccc2)Cc2ccccc2)c1 — IC50 (PTPN7; enzyme activity, inhibitor, absorbance; pH 7): 87 µM
